HCT116 bCat-KO = primary screen for growth suppressors in beta-catenin knockout HCT116 cells (colon tumor, human); HCT116 beta-catenin knockout viability, CellTiter-Glo, 60 h; stronger effect = lower value; viability, % at 10 µM; actives 1.5% (n = 140,000);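 active = viability at or under a set limit, the compound median less 4 SD, cut at about 6% in these data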;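 note: 0% = Hyamine 1622 control at 20 µM and 100% = untreated cell control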
Calb biofilm kill = clotrimazole potentiators killing Candida biofilms, primary screen, with clotrimazole, Alamar Blue | C. albicans biofilm + clotrimazole | inhibition, % at 6 µM | actives 0.14% (n = 85,000);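 active = inhibition above 20%; inactive = inhibition below 20%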;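 note: preformed 24 hr biofilms exposed to compound for 48 hr; 0% = biofilm without compound and 100% = blank killed by clotrimazole plus chlorhexidine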
Fibroblast inh = antiproliferative effect on LL 47 fibroblasts – human, LL 47 cells, CellTiter-Glo luminescence, primary screen; viability, % at 10 µM; actives 1.1% (n = 85,000); LL 47 human lung fibroblast viability, ATP luminescence; stronger effect = lower value; AID 719, 2007;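 active = viability at or below 50% in the single dose screen; inactive = viability above 50%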;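 note: compound exposure lasted 72 h before the ATP readout; 100% = median luminescence of untreated cell-only wells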
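test system = LL 47 human lung fibroblasts | amount = 1,150 fibroblasts seeded per well | medium = 15% FBS in IMEM | times = overnight cell rest, 72 h compound treatment at 37 °C | measured by = CellTiter-Glo luminescence measuring cellular ATP | read-out = viability percentage against median untreated-cell control | benchmarks = cell-only wells, no compound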
HUVEC prolif 384 = inhibitors of HUVEC proliferation, primary screen, cell-based, 384-well; viability, % at 10 µM (by protocol); actives 1.1% (n = 86,000); CellTiter-Glo luminescence, 72 h; stronger effect = lower value;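 active = viability at or below 30%; inactive = viability above 30%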;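 note: 100% = median luminescence of DMSO-only cell control wells on each plate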
H69AR growth 86K = proliferation blockers of H69AR lung cancer cells, primary screen, cell-based, human, 86K library. actives 6% (n = 85,000). viability, % at 10 µM. H69AR lung tumor viability, ATP luminescence, 72 h; stronger effect = lower value;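 active = viability at or below 40%; inactive = viability above 40%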;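 note: multidrug resistant small cell line overexpressing MRP-1 efflux transporter; 100% = mean luminescence of untreated control wells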
HCT116 PTEN-null = growth suppression of PTEN-null HCT116, primary screen, cell-based, CellTiter-Glo. HCT116 PTEN-null viability, 60 h; stronger effect = lower value. viability, % at 10 µM. actives 1.2% (n = 140,000);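 active = viability at or below a set limit, 4 SD under the median of all tested compounds, cut at about 3.7% in these data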;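 note: PTEN knockout HCT116 line with beta catenin targeted HCT116 as companion control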
The depositor's hits bear a star; x = not tested or not shown. The full list was thinned out, with hits kept by preference.

SMILES	HCT116 bCat-KO	Calb biofilm kill	Fibroblast inh	HUVEC prolif 384	H69AR growth 86K	HCT116 PTEN-null
Cc1cccc(-c2nc(NCCCN3CCOCC3)c3ccccc3n2)c1	33	x	x	x	x	46
COc1cccc(-c2nc(N3CCCCC3C)c3ccccc3n2)c1O (stereo not given)	81	4	81	47	38*	84
COc1ccc(OC)c(C(=O)c2oc3ccccc3c2NC(C)=O)c1	60	3	x	88	22*	54
CCc1c(C)nc2ncnn2c1N1CCC(C(=O)Nc2ccc(C)cc2)CC1	68	5	100	101	35*	74
COc1ccc(C2C3=C(CCCC3=O)Nc3nc4ccccc4n32)c(OC)c1OC (stereo not given)	x	0	106	102	95	x
CCN1C(=O)S/C(=C/c2ccsc2)C1=O	98	-3	101	99	95	111
O=C(Nc1ccn(Cc2c(F)c(F)cc(F)c2F)n1)c1ccc(COc2ccccc2Cl)cc1	44	x	x	x	x	44
CSc1nc(C2CC2)cc(-c2cccs2)c1C#N	34	6	32*	30*	8.6*	28
COC(=O)C1=C(C)NC(C)=C(C(=O)OC)C1c1ccccc1[N+](=O)[O-]	1.6*	5	56	81	8.5*	1.9*
O=c1cc(N2CCN(c3ccc(F)cc3)CC2)[nH]c(=O)n1C1CCCCC1	72	10	84	60	35*	66
CN1CC(=O)NC1=NC(=O)c1cc(F)c(F)cc1Cl	88	3	99	100	95	95
COc1ccc(CN2C(=O)NC3(CCCCCC3)C2=O)cc1F	89	4	103	111	94	104
COc1ccc(C2CC(=O)c3cnc(N4CCN(Cc5ccccc5)CC4)nc3C2)cc1 (stereo not given)	83	x	x	x	x	83
CCc1nnc(NC(=O)CSc2nc3c(c(=O)n2CC)SC(C)C3)s1 (stereo not given)	83	5	99	118	106	90
N#CC1=C(N)Oc2cc(Nc3ccccc3)ccc2C1c1ccncc1 (stereo not given)	17	14	99	3.1*	14*	22
S=C(Nc1ccccn1)c1ccccn1	1.9*	-2	84	84	1.3*	1.8*
O=C(Nc1nnc(C2CC2)o1)c1ccc(S(=O)(=O)N2CCCc3ccccc32)cc1	12	12	71	62	18*	15
C/C(=N\NC(=O)C1COc2ccccc2O1)c1ccccn1 (stereo not given)	5.0*	x	x	x	x	5
OCCn1c(C(F)(F)F)nc2ccccc21	1.0*	7	102	92	97	0.4*
O=C(CSc1ccccc1C(=O)NCc1ccccc1)NC1CCCCCCC1	89	x	x	x	x	73
CN(c1ccccc1)S(=O)(=O)c1ccc(NC(=O)c2ccc(-c3ccccc3)cc2)cc1	35	x	x	x	x	57
Cc1nc(OCc2ccccc2)c2sc3nc4c(cc3c2n1)COC(C)(C)C4	85	0	96	92	98	81
CCOC(=O)N1CCN(c2nc(N(c3ccccc3)c3ccccc3)nc(-n3ccnc3)n2)CC1	x	-2	92	89	21*	x
O=C(NCCNC(=O)c1cc(OCC(F)(F)F)ccc1OCC(F)(F)F)Nc1cccc(C(F)(F)F)c1	51	x	x	x	x	41
Cc1ccc(C(=O)Oc2ccc(Cl)c3cccnc23)cc1[N+](=O)[O-]	4.5*	x	x	x	x	10
SMILES	HCT116 bCat-KO	Calb biofilm kill	Fibroblast inh	HUVEC prolif 384	H69AR growth 86K	HCT116 PTEN-null
COc1ccc2c(c1)OCC1=C2CCC2(C)C(=O)CC=C12 (stereo not given)	57	-2	93	77	11*	54
Cc1ccc(C)c(C(=O)CN2C(=O)c3ccccc3S2(=O)=O)c1	92	3	101	97	95	89
O=C(NC(c1ccccc1)c1cc(Cl)c2cccnc2c1O)c1cccnc1 (stereo not given)	6	x	x	x	x	8
NC1=NC2(CCCCC2)n2c(nc3ccccc32)N1	98	-1	87	88	92	94
COc1ccc(COCC(O)CN2CCC(CN3C(=O)c4cccc5cccc(c45)C3=O)CC2)cc1OC (stereo not given)	37	x	x	x	x	39
COc1ccc(C2=Nn3c(nnc3C3CCCCC3)SC2)cc1OC	60	2	41*	82	15*	55
CN1C/C(=C/c2cccnc2)C(=O)/C(=C/c2cccnc2)C1	2.1*	x	x	x	x	2.1*
